# Reference: ChEMBL document CHEMBL4406918, “Inhibitory Effects of Multivalent Polypeptides on the Proliferation and Metastasis of Breast Cancer Cells” (ACS Med Chem Lett, 2019)
# The source made the active and inactive calls. The rule behind the calls is not given here. Where a SMILES comes first, the peptide text is derived from it.
# Experiments:
# [1] = Toxicity in BALB/c mouse xenografted with mouse 4T1 cells assessed as induction of morphological lesions in liver at 10 mg/kg administered intratumorally and measured after 24 days by H and E staining based inverted optical microscopic method; format: organism-based; settings: in vivo, other, 576 h
# 4T1 [2] = assay: Inhibition of cell migration in mouse 4T1 cells assessed as wound closure rate at 0.2 mM measured up to 36 hrs by inverted optical microscopic method based wound healing assay (reference value: 82%); format: functional; design: scale not given: the % may be the effect or the level left
# [3] = Stability in fetal bovine serum assessed as drug degradation measured for 4 hrs by RP-HPLC analysis; format: ADME, cell-free, Bos taurus; settings: cattle, read-out: Drug degradation
# How it was run: (§1)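 Peptides incubated in serum for up to 12 h. Degradation is followed as the percentage of intact YSL remaining at time points including 4 and 12 h.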
# 4T1 [4] = assay: Induction of apoptosis in mouse 4T1 cells assessed as late apoptotic cells at 0.4 mM incubated for 24 hrs by Annexin V-FITC/PI based FACS analysis (reference value: 6.62%); format: functional
# 4T1 [5] = assay: Induction of cell cycle arrest in mouse 4T1 cells assessed as accumulation at G0/G1 phase at 0.4 mM incubated for 24 hrs by PI staining based flow cytometric analysis (reference value: 37.78%); format: functional
# [6] = Toxicity in BALB/c mouse xenografted with mouse 4T1 cells assessed as induction of morphological lesions in heart at 10 mg/kg administered intratumorally and measured after 24 days by H and E staining based inverted optical microscopic method; format: organism-based; settings: in vivo, other, 576 h
# [7] = Toxicity in BALB/c mouse xenografted with mouse 4T1 cells assessed as induction of morphological lesions in kidney at 10 mg/kg administered intratumorally and measured after 24 days by H and E staining based inverted optical microscopic method; format: organism-based; settings: in vivo, other, 576 h
# 4T1 [8] = assay: Induction of apoptosis in mouse 4T1 cells assessed as early apoptotic cells at 0.4 mM incubated for 24 hrs by Annexin V-FITC/PI based FACS analysis (reference value: 0.76%); format: functional
# [9] = Toxicity in BALB/c mouse xenografted with mouse 4T1 cells assessed as change in body weight at 10 mg/kg administered intratumorally and measured after 24 days; format: organism-based; settings: in vivo, other, 576 h
# How it was run: (§2)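 BALB/c mice bearing subcutaneous 4T1 tumours received 6 doses of 10 mg/kg, with equal YSL-monomer molar amounts across compounds and saline as control. Tumour volume growth curves and body weights were tracked. Mean ± SD, n = 5.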
# [10] = Toxicity in BALB/c mouse xenografted with mouse 4T1 cells assessed as change in serum creatinine level at 10 mg/kg administered intratumorally and measured after 24 days; format: organism-based; settings: in vivo, other, 576 h
# 4T1 [11] = assay: Induction of cell cycle arrest in mouse 4T1 cells assessed as accumulation at G2/M phase at 0.4 mM incubated for 24 hrs by PI staining based flow cytometric analysis (reference value: 19.82%); format: functional
# 4T1 [12] = assay: Antitumour activity against mouse 4T1 cells xenografted in BALB/c mouse assessed as increase in damage of tumor tissue at 10 mg/kg administered intratumorally and measured after 24 days by H and E staining based inverted optical microscopic method; format: functional, organism-based
# How it was run: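 Tumours from 4T1-bearing BALB/c mice given 6 doses of 10 mg/kg (saline control) were sectioned and stained with H&E, plus CD31, Ki-67 and TUNEL.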
# [13] = Stability in fetal bovine serum assessed as drug degradation measured for 12 hrs by RP-HPLC analysis; format: ADME, cell-free, Bos taurus; settings: cattle, read-out: Drug degradation; how it was run: as §1
# Erythrocyte = assay: Hemolytic activity in BALB/c mouse RBC at 3.2 mM incubated for 2 hrs by UV-Vis spectrophotometric analysis; format: ADME, cell-based; settings: 3200 µM
# How it was run: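 Hemolysis assay on red blood cells with dendrimers up to 3.2 mM. Result is expressed as hemolysis rate, with under 5% taken as acceptable.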
# 4T1 [14] = assay: Induction of cell cycle arrest in mouse 4T1 cells assessed as accumulation at S phase at 0.4 mM incubated for 24 hrs by PI staining based flow cytometric analysis (Rvb =42.35%); format: functional
# 4T1 [15] = assay: Antiproliferative activity against mouse 4T1 cells assessed as cell death at 0.2 mM incubated for 24 hrs by MTT assay relative to control; format: functional
# How it was run: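 Mouse 4T1 breast cancer cells exposed for 24 h (doses include 0.1 and 0.2 mM), then read by MTT for viability or cell death. Mean ± SD, n = 6.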
# [16] = Toxicity in BALB/c mouse xenografted with mouse 4T1 cells assessed as change in blood urea nitrogen level at 10 mg/kg administered intratumorally and measured after 24 days; format: organism-based; settings: in vivo, other, 576 h
# 4T1 [17] = assay: Antitumour activity against mouse 4T1 cells xenografted in BALB/c mouse assessed as reduction in number of lung tumor metastatic nodules at 10 mg/kg administered intratumorally and measured after 24 days by H and E staining based inverted optical microscopic method; format: functional, organism-based
# How it was run: (§3)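 After 6 doses of 10 mg/kg to 4T1 tumour-bearing BALB/c mice (saline control), lungs were photographed whole and examined histopathologically for the number and size of metastatic nodules.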
# 4T1 [18] = assay: Antitumour activity against mouse 4T1 cells xenografted in BALB/c mouse assessed as inhibition in tumor growth at 10 mg/kg administered intratumorally and measured every 3 days for 24 days; format: functional, organism-based; how it was run: as §2
# 4T1 [19] = assay: Antiproliferative activity against mouse 4T1 cells at 0.1 mM incubated for 24 hrs by MTT assay; format: functional, cell-based
# [20] = Toxicity in BALB/c mouse xenografted with mouse 4T1 cells assessed as induction of morphological lesions in spleen at 10 mg/kg administered intratumorally and measured after 24 days by H and E staining based inverted optical microscopic method; format: organism-based; settings: in vivo, other, 576 h
# 4T1 [21] = assay: Inhibition of cell migration in mouse 4T1 cells assessed as migration frequency at 0.2 mM incubated for 24 hrs by crystal violet staining based transwell assay relative to control; format: functional; design: scale not given: the % may be the effect or the level left
# How it was run: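 4T1 cells, Transwell migration with 24 h exposure to 0.2 mM. Migration rate comes from counting cells on the bottom of the porous membrane. Mean ± SD, n = 3.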
# 4T1 [22] = assay: Induction of apoptosis in mouse 4T1 cells at 0.8 mM incubated for 24 hrs by PI staining based inverted microscopic method; format: functional, cell-based
# How it was run: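 Live–dead staining of 4T1 cells after 24 h exposure, with PI uptake imaged microscopically. A higher 0.8 mM dose was also tested.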
# 4T1 [23] = assay: Inhibition of metastasis in mouse 4T1 cells assessed as disruption in F-actin arrangement at 0.2 mM incubated for 24 hrs by Hoechst 33342 staining based confocal laser scanning microscopic method; format: functional, cell-based
# How it was run: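 After 24 h at 0.2 mM, 4T1 cells were stained for F-actin with Alexa Fluor 488 phalloidin and for nuclei with Hoechst 33342, then imaged by fluorescence for cytoskeletal arrangement and cell morphology.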
# 4T1 [24] = assay: Induction of apoptosis in mouse 4T1 cells assessed as viable cells at 0.4 mM incubated for 24 hrs by Annexin V-FITC/PI based FACS analysis (reference value: 92.2%); format: functional; settings: 4T1, 24 h, read-out: Activity
# 4T1 [25] = assay: Induction of apoptosis in mouse 4T1 cells assessed as necrotic cells at 0.4 mM incubated for 24 hrs by Annexin V-FITC/PI based FACS analysis (reference value: 0.47%); format: functional
# 4T1 [26] = assay: Antitumour activity against mouse 4T1 cells xenografted in BALB/c mouse assessed as reduction in size of lung tumor metastatic nodules at 10 mg/kg administered intratumorally and measured after 24 days by H and E staining based inverted optical microscopic method; format: functional, organism-based; how it was run: as §3
# 4T1 [27] = assay: Antiinvasive activity in mouse 4T1 cells assessed as inhibition of cell invasion at 0.2 mM incubated for 24 hrs by crystal violet staining based matrigel invasion assay relative to control; format: functional; settings: 4T1, 24 h
# How it was run: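 4T1 cells, Matrigel-coated Transwell invasion with 0.2 mM compound. Invasion rate comes from counting cells on the underside of the Matrigel-coated porous membrane, relative to untreated control. Mean ± SD, n = 3.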
smiles,measurement,setting,value
COC(=O)[C@H](CC(C)C)NC(=O)[C@H](CO)NC(=O)[C@@H](N)Cc1ccc(O)cc1 (H-Tyr-Ser-Leu-OMe),Activity,[1],Non-Toxic
same,Activity,4T1 [2],80%
same,metabolised at 4 h,[3],60%
same,Activity,4T1 [4],10.3%
same,Activity,4T1 [5],37.41%
same,Activity,[6],Non-Toxic
same,Activity,[7],Non-Toxic
same,Activity,4T1 [8],0.88%
same,Activity,[9],Non-Toxic
same,Activity,[10],Non-Toxic
same,Activity,4T1 [11],48.48%
same,Activity,4T1 [12],Active
same,metabolised at 12 h,[13],100%
same,Activity,Erythrocyte,Non-Toxic
same,Activity,4T1 [14],42.35%
same,Activity,4T1 [15],2%
same,Activity,[16],Non-Toxic
same,Activity,4T1 [17],Active
same,Activity,4T1 [18],Active
same,Activity,4T1 [19],inactive
same,Activity,[20],Non-Toxic
same,Activity,4T1 [21],82%
same,Activity,4T1 [22],Active
same,F-actin disruption (qualitative),4T1 [23],Active
same,viability at 400 µM,4T1 [24],87.6%
same,Activity,4T1 [25],1.23%
same,Activity,4T1 [26],Active
same,inhibition at 200 µM,4T1 [27],92%
